Assay outcomes as filed in PubChem.
Rows were chosen to be rich in hits. Some 3.8% of all compounds tested hit in one or more screens of this group.
HSP90 inh: HSP90 refolding inhibition in rabbit reticulocyte lysate; AID 1789; inhibition, % at 5.6 µM; 0.91% of 290,000 active; luciferase refolding luminescence, 3 h;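 active = inhibition above the screen-wide mean plus 3 SD, computed separately per campaign, cut at about 16% in these data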;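 note: 0% = DMSO wells and 100% = 60 µM geldanamycin wells; inhibitors lower the luminescence because luciferase stays unfolded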
Hep lipid drop: hepatic lipid droplet formation modulation; AML12 mouse hepatocytes, oleate lipid droplets, BODIPY imaging; inhibition, % at 6.5 µM; 0.4% of 240,000 active; AID 1656;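 active = lipid droplet intensity inhibited by at least 50%, with more than 500 cells counted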
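material = mouse AML12 hepatocyte cell line, fixed after treatment | also added = 100 µM oleic acid challenge | doses = compound at 6.5 µM only | schedule = overnight exposure | technique = Image-based BODIPY and DAPI two-channel analysis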
HSF1 activator: increases HSF-1 driven luciferase reporter signal; NIH3T3-HGL HSF-1 luciferase reporter, MG132, 8 h; 100% = twice DMSO control signal; activation, % at 9 µM; 1.7% of 300,000 active;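 active = mean replicate activation of at least 50% with a set share of replicates each reaching 50%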;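 note: 0% = median of the neutral control wells and 100% = twice that signal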
NS3 helicase inh: inhibitors of Hepatitis C virus NS3 helicase | NS3 helicase DNA unwinding, Cy5 molecular beacon fluorescence | 0.56% of 290,000 active | inhibition, % at 10.9 µM;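 active = inhibition above the mean of all tested compounds plus 3 SD, set per campaign, cut at about 35% in these data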;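 note: 0% = DMSO wells and 100% = thioflavine S control wells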
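Measured by: Cy5 fluorescence, 0 and 60 min reads / Assay system: NS3 helicase fragment of HCV / Control set: low DMSO, high thioflavine S at 110 µM / Times: 1 h reaction at 25 °C, ATP-initiated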
HSF1 inh: HSF1 inhibition. activity change, negative = inhibition, % at 7.5 µM (by protocol). AID 2098. 0.77% of 300,000 active. NIH3T3-HGL HSE-luciferase, MG132-induced, luminescence 8 h; active compounds read low;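 active = more than half of replicate wells show activity change below -50%, luminescence cut by over half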;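 note: luciferase reports HSF-1 transcriptional activity via heat shock element; 0% = median of DMSO wells and -100% = zero luminescence signal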
Active calls of the source: *.

For O=C(NCCC1=CCCCC1)C1CC(=O)N(Cc2ccccc2)C1 (stereo not drawn) the results were HSP90 inh -2.4, Hep lipid drop -6.7, HSF1 activator -0.4, NS3 helicase inh -4.1 and HSF1 inh -0.3.
For N#CCCN(C(=O)COC(=O)C1CCN(S(=O)(=O)c2ccc3c(c2)OCCO3)CC1)c1ccccc1 the results were HSF1 activator 20.5 and HSF1 inh -0.9.
Screening O/C(=C\c1nc2ccccc2[nH]1)c1cccs1 returned HSP90 inh 0.2, Hep lipid drop -29.3, HSF1 activator 59.5*, NS3 helicase inh -8.9 and HSF1 inh 49.8.
Screening CCOc1ccc(/C=N/NS(=O)(=O)c2ccc(C)cc2)cc1OC returned HSP90 inh -2.4, Hep lipid drop 14.5, HSF1 activator 14.7, NS3 helicase inh 8.7 and HSF1 inh 10.7.
`CCOc1ccc(NC(=O)CC2C(=O)N(c3ccc(OC)cc3)C(=O)N2Cc2ccc(OC)cc2)cc1` (stereo not drawn) gave HSP90 inh -2.1, Hep lipid drop 2.7, HSF1 activator -8.3, NS3 helicase inh -34.3 and HSF1 inh -1.0.
Screening NC1=NC(c2cn[nH]c2-c2cccc(F)c2)n2c(nc3ccccc32)N1 (stereo not drawn) returned HSP90 inh -1.2, Hep lipid drop 12.1, HSF1 activator -80.1, NS3 helicase inh -9.1 and HSF1 inh -74.5*.
Screening CC(C)n1cc(CN2CCC(Oc3ccc(C(=O)N4CCCCC4)cc3)CC2)cn1 returned HSP90 inh -6.0, Hep lipid drop -5.9, HSF1 activator 1.0, NS3 helicase inh 0.3 and HSF1 inh -4.7.
`O=C(Cc1cccs1)NCc1ccccc1Br` gave HSP90 inh 0.8, Hep lipid drop 3.2, HSF1 activator 93.8*, NS3 helicase inh 19.1 and HSF1 inh 25.6.
`COc1ccc(C2CC(c3ccc(C)o3)=NN2C(C)=O)cc1` (stereo not drawn) gave HSP90 inh 4.5, Hep lipid drop -13.5, HSF1 activator 25.6, NS3 helicase inh -2.0 and HSF1 inh 16.2.
Screening CC1(C)Cc2c(C#N)c(NCCN3CCOCC3)nc(-c3ccco3)c2CO1 returned HSP90 inh 0.1, HSF1 activator 7.5, NS3 helicase inh -12.8 and HSF1 inh 7.0.
Screening CCN(CC)c1ccc(C(=O)NNC(=O)c2cccn2C)cc1 returned HSF1 activator 54.7* and HSF1 inh 18.0.
For CCOC(=O)n1c(=O)[nH]c2ccc(Br)cc21 the results were HSP90 inh -0.7, Hep lipid drop 1.1, HSF1 activator 24.3, NS3 helicase inh -1.9 and HSF1 inh 7.6.
Screening COc1ccc(CNC(=O)CSc2nc3ccc(C)cc3[nH]2)cc1OC returned HSP90 inh 1.8, Hep lipid drop -15.9, HSF1 activator -5.9, NS3 helicase inh -7.3 and HSF1 inh -0.2.
COC(=O)CNC(=O)COC(=O)/C=C/c1ccc(F)cc1 was read as HSP90 inh -2.5, Hep lipid drop 3.5, HSF1 activator 7.1, NS3 helicase inh -4.5 and HSF1 inh -0.9.
O=C(Nc1nc2ccccc2[nH]1)c1cccc(Br)c1 was read as HSP90 inh 12.4, Hep lipid drop 1.9, HSF1 activator 35.7, NS3 helicase inh 2.4 and HSF1 inh 34.8.
`Nc1cccc(/C=C/c2ccncc2)c1` gave HSP90 inh 2.0, Hep lipid drop 4.8, HSF1 activator 54.4*, NS3 helicase inh -1.4 and HSF1 inh 7.6.
O=C(NCc1ccco1)c1sc2ccccc2c1Cl was read as HSP90 inh 0.5, Hep lipid drop 26.1, HSF1 activator 66.1*, NS3 helicase inh 7.2 and HSF1 inh 25.6.
Screening CCN(CC)CCNc1nc2ccccc2n1C returned HSP90 inh -2.6, Hep lipid drop 7.3, HSF1 activator 56.6*, NS3 helicase inh -9.5 and HSF1 inh 15.0.
CCOC(=O)c1c(C)[nH]c(C)c1S(=O)(=O)N1CCCCC1 was read as HSP90 inh -0.4, Hep lipid drop -7.5, HSF1 activator 56.8*, NS3 helicase inh 7.8 and HSF1 inh 25.2.
For Cc1ccc(O)c(-c2cc(-c3ccccc3F)[nH]n2)c1 the results were HSP90 inh -4.6, Hep lipid drop -11.6, HSF1 activator 156.9*, NS3 helicase inh -12.0 and HSF1 inh 134.7.
